Here are results for 9 molecules from ChEMBL document CHEMBL1141348, “Cytotoxic cardenolide glycosides of Roupellina (Strophanthus) boivinii from the Madagascar rainforest” (J Nat Prod, 2007).

A word on the IC50: it is the concentration needed to halve the response being measured.

This assay relates to A2780. In words: Antiproliferative activity against human A2780 cells. The format is functional, cell-based. The method, boiled down:
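Growth inhibition of the drug-sensitive human ovarian cancer line A2780, measured at Virginia Polytechnic Institute and State University. IC50 is the concentration that inhibited 50% of cell growth. Actinomycin D was the positive control.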
Consider `C[C@H]1O[C@@H](O[C@H]2CC[C@@]3(C=O)[C@@H](CC[C@@H]4[C@@H]3CC[C@]3(C)[C@@H](C5=CC(=O)OC5)CC[C@]43O)C2)C[C@H](O)[C@H]1O`, for which the midpoint of inhibition, the IC50, lay at 150 nM. For `CO[C@H]1[C@@H](O)[C@H](O[C@H]2CC[C@@]3(C)[C@@H](CC[C@@H]4[C@@H]3CC[C@]3(C)[C@@H](C5=CC(=O)OC5)CC[C@]43O)C2)O[C@@H](C)[C@@H]1O[C@@H]1O[C@H](CO)[C@@H](O)[C@H](O)[C@H]1O`, the IC50 is 150 nM. On to `C[C@H]1[C@@H](O[C@H]2CC[C@@]3(C)[C@@H](CC[C@@H]4[C@@H]3CC[C@]3(C)[C@@H](C5=CC(=O)OC5)CC[C@]43O)C2)O[C@@H](C)[C@@H](O)[C@H]1O`, for which the IC50 amounted to 150 nM. That is a sub-micromolar value.

Molecule `CO[C@H]1C[C@H](O[C@H]2CC[C@@]3(C=O)[C@@H](CC[C@@H]4[C@@H]3CC[C@]3(C)[C@H](C5=CC(=O)OC5)CC[C@]43O)C2)O[C@H](C)[C@@H]1O` had an IC50 of 3700 nM. `CO[C@@H]1[C@@H](O)[C@H](O[C@H]2CC[C@@]3(C=O)[C@@H](CC[C@@H]4[C@@H]3CC[C@]3(C)[C@@H](C5=CC(=O)OC5)CC[C@]43O)C2)O[C@H](C)[C@@H]1O[C@@H]1O[C@H](CO)[C@@H](O)[C@H](O)[C@H]1O` [BOIVINIDE A] returned an IC50 of 170 nM. The molecule `CO[C@H]1C[C@H](O[C@H]2CC[C@@]3(C=O)[C@@H](CC[C@@H]4[C@@H]3CC[C@]3(C)[C@@H](C5=CC(=O)OC5)CC[C@]43O)C2)O[C@H](C)[C@@H]1O[C@@H]1O[C@H](CO)[C@@H](O)[C@H](O)[C@H]1O` [BOIVINIDE B] yielded an IC50 of 660 nM. The molecule `CO[C@H]1C[C@H](O[C@H]2CC[C@@]3(C=O)[C@@H](CC[C@@H]4[C@@H]3CC[C@]3(C)[C@H](C5=CC(=O)OC5)CC[C@]43O)C2)O[C@H](C)[C@@H]1O[C@@H]1O[C@H](CO)[C@@H](O)[C@H](O)[C@H]1O` [BOIVINIDE C] displayed a concentration for half-maximal inhibition (IC50) of 2900 nM.

For the molecule `C[C@H]1O[C@@H](O[C@H]2CC[C@@]3(C=O)[C@@H](CC[C@@H]4[C@@H]3CC[C@]3(C)[C@@H](C5=CC(=O)OC5)CC[C@]43O)C2)C[C@H](O)[C@H]1O[C@@H]1O[C@H](CO)[C@@H](O)[C@H](O)[C@H]1O` [BOIVINIDE D], the IC50 was found to be 290 nM. Turning to `CO[C@H]1[C@@H](O[C@@H]2O[C@H](CO)[C@@H](O)[C@H](O)[C@H]2O)[C@@H](C)O[C@@H](O[C@H]2CC[C@@]3(C=O)[C@@H](CC[C@@H]4[C@@H]3CC[C@]3(C)[C@@H](C5=CC(=O)OC5)CC[C@]43O)C2)[C@@H]1OC(C)=O` [BOIVINIDE F], the IC50 was found to be 540 nM. This IC50 lies about 1.9-fold higher than the previous one.
